Measured values: ChEMBL document CHEMBL1159061, “Synthesis and biological properties of iron chelators based on a bis-2-(2-hydroxy-phenyl)-thiazole-4-carboxamide or -thiocarboxamide (BHPTC) scaffold” (Bioorg Med Chem, 2010)
The source made the active and inactive calls. The calls are words filed in the database; no cut-off is given here.

Legend:
[1] = Induction of iron chelating activity by calcein fluorescence assay; assay type: physicochemical
Method in brief: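 Cell-free calcein assay in 20 mM HEPES, 150 mM NaCl, pH 7.3, at 20 °C with orbital stirring. Calcein was quenched with iron(III) for 6 h to maximal quenching. Fluorescence recovery (ex 485/em 520 nm) was followed for 1 h at various chelator concentrations, and the initial dequenching rate was derived from the kinetics. Three independent experiments.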

[2] = Antiproliferative activity against human HepaRG cells after 72 hrs by MTT assay; assay type: functional, cell-based
Method in brief: (§1)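 Proliferating HepaRG cells at day 4 (seeded at 2.5×10⁴/cm² in William's E, 10% FCS, insulin, glutamine, hydrocortisone) were exposed for 72 h to a concentration series, with or without added iron(III) as each line states. Viability was read by MTT (0.5 mg/L as printed) for 3 h in serum-free medium, DMSO-solubilized formazan at 535 nm, expressed as % of control SDH activity.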

[3] = Antiproliferative activity against human HepaRG cells after 72 hrs by MTT assay in presence of iron(3); assay type: functional, cell-based; method in brief: as §1
HepaRG = assay: Cytotoxicity against human HepaRG cells assessed as increase in extracellular LDH release at >100 uM after 72 hrs in presence of iron(3); assay type: functional, cell-based
KB [4] = assay: Antiproliferative activity against human KB cells at 10 uM after 72 hrs by MTS assay; assay type: functional
Method in brief: (§2)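 Cells grown under 5% CO2: KB and HepG2 in DMEM with 10% FCS, penicillin, streptomycin and fungizone; HCT116, HT29, HCT15, MCF7, MCF7R, SK-OV3, PC-3, A549, HL60, K562 and SF268 in RPMI. Cells were plated in 96-well plates and dosed 24 h later from DMSO stocks (controls 1% DMSO final). After 72 h, MTS was added for 3 h at 37 °C and absorbance read at 490 nm. Inhibition = (1 − OD treated/OD control)×100, in triplicate.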

KB [5] = assay: Antiproliferative activity against human KB cells at 1 uM after 72 hrs by MTS assay; assay type: functional; method in brief: as §2
HCT-116 [6] = assay: Antiproliferative activity against human HCT116 cells at 10 uM after 72 hrs by MTS assay; assay type: functional; conditions: HCT-116, 72 h; method in brief: as §2
HCT-116 [7] = assay: Antiproliferative activity against human HCT116 cells at 1 uM after 72 hrs by MTS assay; assay type: functional; conditions: HCT-116, 72 h; method in brief: as §2
HT-29 [8] = assay: Antiproliferative activity against human HT-29 cells at 10 uM after 72 hrs by MTS assay; assay type: functional; conditions: HT-29, 72 h; method in brief: as §2
HT-29 [9] = assay: Antiproliferative activity against human HT-29 cells at 1 uM after 72 hrs by MTS assay; assay type: functional; conditions: HT-29, 72 h; method in brief: as §2
HCT-15 [10] = assay: Antiproliferative activity against human HCT15 cells at 10 uM after 72 hrs by MTS assay; assay type: functional; conditions: HCT-15, 72 h; method in brief: as §2
HCT-15 [11] = assay: Antiproliferative activity against human HCT15 cells at 1 uM after 72 hrs by MTS assay; assay type: functional; conditions: HCT-15, 72 h; method in brief: as §2
MCF7 [12] = assay: Antiproliferative activity against human MCF7 cells at 10 uM after 72 hrs by MTS assay; assay type: functional; conditions: MCF7, 72 h; method in brief: as §2
MCF7 [13] = assay: Antiproliferative activity against human MCF7 cells at 1 uM after 72 hrs by MTS assay; assay type: functional; conditions: MCF7, 72 h; method in brief: as §2
MCF7 [14] = assay: Antiproliferative activity against doxorubicin-resistant human MCF7 cells at 10 uM after 72 hrs by MTS assay; assay type: functional; conditions: MCF7, 72 h; method in brief: as §2
MCF7 [15] = assay: Antiproliferative activity against doxorubicin-resistant human MCF7 cells at 1 uM after 72 hrs by MTS assay; assay type: functional; conditions: MCF7, 72 h; method in brief: as §2
A549 [16] = assay: Antiproliferative activity against human A549 cells at 10 uM after 72 hrs by MTS assay; assay type: functional; conditions: A549, 72 h; method in brief: as §2
A549 [17] = assay: Antiproliferative activity against human A549 cells at 1 uM after 72 hrs by MTS assay; assay type: functional; conditions: A549, 72 h; method in brief: as §2
PC-3 [18] = assay: Antiproliferative activity against human PC3 cells at 10 uM after 72 hrs by MTS assay; assay type: functional; conditions: PC-3, 72 h; method in brief: as §2
PC-3 [19] = assay: Antiproliferative activity against human PC3 cells at 1 uM after 72 hrs by MTS assay; assay type: functional; conditions: PC-3, 72 h; method in brief: as §2
SF-268 [20] = assay: Antiproliferative activity against human SF268 cells at 10 uM after 72 hrs by MTS assay; assay type: functional; conditions: SF-268, 72 h; method in brief: as §2
SF-268 [21] = assay: Antiproliferative activity against human SF268 cells at 1 uM after 72 hrs by MTS assay; assay type: functional; conditions: SF-268, 72 h; method in brief: as §2
SK-OV-3 [22] = assay: Antiproliferative activity against human SKOV3 cells at 10 uM after 72 hrs by MTS assay; assay type: functional; conditions: SK-OV-3, 72 h; method in brief: as §2
SK-OV-3 [23] = assay: Antiproliferative activity against human SKOV3 cells at 1 uM after 72 hrs by MTS assay; assay type: functional; conditions: SK-OV-3, 72 h; method in brief: as §2
HL-60 [24] = assay: Antiproliferative activity against human HL60 cells at 10 uM after 72 hrs by MTS assay; assay type: functional; conditions: HL-60, 72 h; method in brief: as §2
HL-60 [25] = assay: Antiproliferative activity against human HL60 cells at 1 uM after 72 hrs by MTS assay; assay type: functional; conditions: HL-60, 72 h; method in brief: as §2
K562 [26] = assay: Antiproliferative activity against human K562 cells at 10 uM after 72 hrs by MTS assay; assay type: functional; conditions: K562, 72 h; method in brief: as §2
K562 [27] = assay: Antiproliferative activity against human K562 cells at 1 uM after 72 hrs by MTS assay; assay type: functional; conditions: K562, 72 h; method in brief: as §2
HepG2 [28] = assay: Antiproliferative activity against human HepG2 cells at 10 uM after 72 hrs by MTS assay; assay type: functional; conditions: HepG2, 72 h; method in brief: as §2
HepG2 [29] = assay: Antiproliferative activity against human HepG2 cells at 1 uM after 72 hrs by MTS assay; assay type: functional; conditions: HepG2, 72 h; method in brief: as §2
Hepatocyte = assay: Cytoprotective activity in human hepatocytes assessed as inhibition of FeNTA-induced increase in extracellular LDH activity relative to control; assay type: functional; set-up: scale not given: the % may be the effect or the level left

| SMILES | IC50 [2] | inhibition at 10 µM (KB [4]) | inhibition at 1 µM (KB [5]) | inhibition at 10 µM (HCT-116 [6]) | inhibition at 1 µM (HCT-116 [7]) | inhibition at 10 µM (HT-29 [8]) | inhibition at 1 µM (HT-29 [9]) | inhibition at 10 µM (HCT-15 [10]) | inhibition at 1 µM (HCT-15 [11]) | inhibition at 10 µM (MCF7 [12]) | inhibition at 1 µM (MCF7 [13]) | inhibition at 10 µM (MCF7 [14]) | inhibition at 1 µM (MCF7 [15]) | inhibition at 10 µM (A549 [16]) | inhibition at 1 µM (A549 [17]) | inhibition at 10 µM (PC-3 [18]) | inhibition at 1 µM (PC-3 [19]) | inhibition at 10 µM (SF-268 [20]) | inhibition at 1 µM (SF-268 [21]) | inhibition at 10 µM (SK-OV-3 [22]) | other results |
| --- | --- | --- | --- | --- | --- | --- | --- | --- | --- | --- | --- | --- | --- | --- | --- | --- | --- | --- | --- | --- | --- |
| COC(=O)c1ccc(O)c(-c2nc(C(=O)NCCOCCOCCNC(=O)c3csc(-c4cc(C(=O)OC)ccc4O)n3)cs2)c1 | 64 µM | 28% | 0% | 13% | 0% | 4% | 0% | 14% | 11% | 4% | 0% | 19% | 0% | 11% | 0% | 37% | 8% | 19% | 0% | 22% | IC50 [1]: 1 µM; IC50 [3]: 78 µM; Activity (HepaRG): Active; inhibition at 1 µM (SK-OV-3 [23]): 10%; inhibition at 10 µM (HL-60 [24]): 0%; inhibition at 1 µM (HL-60 [25]): 0%; inhibition at 10 µM (K562 [26]): 10%; inhibition at 1 µM (K562 [27]): 2%; inhibition at 10 µM (HepG2 [28]): 26%; inhibition at 1 µM (HepG2 [29]): 0%; Activity (Hepatocyte): 148% |
| O=C(O)c1ccc(O)c(-c2nc(C(=O)NCCOCCOCCNC(=O)c3csc(-c4cc(C(=O)O)ccc4O)n3)cs2)c1 | 120 µM | 2% | 0% | 0% | 0% | 1% | 0% | 0% | 0% | 0% | 0% | 2% | 0% | 0% | 1% | 8% | 0% | 0% | 0% | 7% | Activity (HepaRG): Active; inhibition at 1 µM (SK-OV-3 [23]): 4%; inhibition at 10 µM (HL-60 [24]): 0%; inhibition at 1 µM (HL-60 [25]): 0%; inhibition at 10 µM (K562 [26]): 9%; inhibition at 1 µM (K562 [27]): 0%; inhibition at 10 µM (HepG2 [28]): 0%; inhibition at 1 µM (HepG2 [29]): 0%; Activity (Hepatocyte): 179% |
| O=C(O)c1ccc(O)c(-c2nc(C(=S)NCCOCCOCCNC(=S)c3csc(-c4cc(C(=O)O)ccc4O)n3)cs2)c1 | 114 µM | 0% | 0% | 0% | 0% | 0% | 0% | 8% | 0% | 0% | 0% | 1% | 0% | 7% | 0% | 0% | 0% | 5% | 0% | 2% | IC50 [1]: 0.07 µM; Activity (HepaRG): Active; inhibition at 1 µM (SK-OV-3 [23]): 3%; inhibition at 10 µM (HL-60 [24]): 0%; inhibition at 1 µM (HL-60 [25]): 0%; inhibition at 10 µM (K562 [26]): 2%; inhibition at 1 µM (K562 [27]): 0%; inhibition at 10 µM (HepG2 [28]): 0%; inhibition at 1 µM (HepG2 [29]): 0% |
| CC(=O)N(O)CCCCCNC(=O)CCC(=O)N(O)CCCCCNC(=O)CCC(=O)N(O)CCCCCN [DEFEROXAMINE] | 50 µM | 16% | 0% | 20% | 0% | 42% | 0% | 46% | 0% | 0% | 0% | 9% | 0% | 50% | 2% | 44% | 1% | 33% | 0% | 52% | IC50 [1]: 4.4 µM; IC50 [3]: 70 µM; inhibition at 1 µM (SK-OV-3 [23]): 5%; inhibition at 10 µM (HL-60 [24]): 0%; inhibition at 1 µM (HL-60 [25]): 0%; inhibition at 10 µM (K562 [26]): 0%; inhibition at 1 µM (K562 [27]): 0%; inhibition at 10 µM (HepG2 [28]): 0%; inhibition at 1 µM (HepG2 [29]): 0%; Activity (Hepatocyte): 162% |
| COC(=O)c1ccc(O)c(-c2nc(C(=S)NCCOCCOCCNC(=S)c3csc(-c4cc(C(=O)OC)ccc4O)n3)cs2)c1 | 42 µM | 58% | 5% | 69% | 6% | 3% | 0% | 42% | 1% | 10% | 0% | 64% | 0% | 98% | 8% | 54% | 10% | 62% | 0% | 45% | IC50 [1]: 0.5 µM; IC50 [3]: 50 µM; inhibition at 1 µM (SK-OV-3 [23]): 10%; inhibition at 10 µM (HL-60 [24]): 52%; inhibition at 1 µM (HL-60 [25]): 0%; inhibition at 10 µM (K562 [26]): 53%; inhibition at 1 µM (K562 [27]): 1%; inhibition at 10 µM (HepG2 [28]): 43%; inhibition at 1 µM (HepG2 [29]): 0% |
